# Compounds with a hit are over-represented: about 2.4% of the library has one in this group of screens.
# NR2E3 ag-1: agonists of human NR2E3 nuclear receptor; inhibition of corepressor binding, % at 3.98 µM; 360,000 tested, 0.35% active; CHO-S Gal4-NCOR/VP16-NR2E3 two-hybrid, luciferase; Q9Y5X4; AID 602229;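 active = inhibition above the mean of all tested compounds plus 3 SD, cut at about 70% in these data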;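 also: 0% = DMSO with NR2E3 transfected cells and 100% = cells lacking NR2E3 construct; higher means lower luciferase signal from less NR2E3 corepressor binding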
# Target sequence (Q9Y5X4 whole entry, looked up, the tested form may be a part): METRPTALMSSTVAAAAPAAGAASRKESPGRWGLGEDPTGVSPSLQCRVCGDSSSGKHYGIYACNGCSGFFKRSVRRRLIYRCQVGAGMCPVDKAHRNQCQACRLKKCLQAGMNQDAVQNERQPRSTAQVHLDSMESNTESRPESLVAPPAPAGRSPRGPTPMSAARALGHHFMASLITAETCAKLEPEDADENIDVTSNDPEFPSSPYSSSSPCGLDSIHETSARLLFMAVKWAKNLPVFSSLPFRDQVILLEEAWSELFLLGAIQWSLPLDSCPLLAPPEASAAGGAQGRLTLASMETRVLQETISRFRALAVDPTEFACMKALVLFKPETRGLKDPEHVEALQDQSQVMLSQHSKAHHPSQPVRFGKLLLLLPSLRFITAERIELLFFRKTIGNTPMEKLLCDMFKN
# 697 NFkB inh: lowers PMA/ionomycin-induced NF-kB signal in 697 B cells | AID 435022 | 697 B-cell NF-kB luciferase reporter, 16 h | 330,000 tested, 0.33% active | inhibition, % at 4 µM; in the data active = inhibition above about 35%
# aDG glyco act: alpha-DG glycosylation activation; Pro5-aDG cells, alpha-DG glycosylation AlphaScreen (IIH6); 0% Pro5, 100% B10-LARGE cell signal; activation, % at 10 µM; 360,000 tested, 0.22% active;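 active = activation of at least 8% versus controls, or a plate z-score of at least 8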;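 also: Pro5 are CHO cells carrying HIG-tagged alpha-DG that lacks glycosylation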
# Jurkat NFkB inh: inhibitors of the PMA/ionomycin-induced NF-kB reporter in Jurkat cells; PMA/ionomycin-induced NF-kB luciferase reporter, luminescence; inhibition, % at 4 µM; 330,000 tested, 0.53% active; AID 435003; in the data active = inhibition above about 50%
# NR2E3 ag-2: NR2E3 (human) agonism. GST-NR2E3/biotin-RetCOR TR-FRET, 1536-well. inhibition of corepressor binding, % at 4.78 µM. 320,000 tested, 0.12% active;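 active = percent inhibition above the cutoff of mean plus 3 SD of all tested compounds, set per screening campaign, cut at about 20% in these data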;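 also: 0% = DMSO wells and 100% = biotin wells as full block of FRET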
#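 Format: 1536-well format; test system: GST-NR2E3 and biotin-RetCOR proteins; read-out basis: percent inhibition of TR-FRET ratio; timing: 5 h incubation at 4 °C; detection: time-resolved FRET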
# MPTP inh: permeability transition pore inhibition | isolated mouse mitochondria, Ca2+ swelling absorbance, 30 min | inhibition, % at 10 µM | 360,000 tested, 1.4% active;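 active = inhibition of 50% or more, scaled per plate between neutral and stimulator controls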;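 also: 0% = DMSO wells given calcium and 100% = 1 mM EGTA wells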
# MPTP counter: Rhodamine 123 counter-screen of mitochondrial pore hits | shares compounds with MPTP inh | isolated mitochondria, membrane potential, Rhodamine 123 fluorescence | inhibition, % at 10 µM | 5,000 tested, 78% active | AID 624504; in the data active = inhibition above about 22%;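 also: 0% = DMSO vehicle and 100% = positive control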
# MPTP abs DR: dose response confirmation of mitochondrial permeability transition pore inhibitors; isolated mitochondria swelling, absorbance; 780 tested, 58% active; IC50, µM; shares compounds with MPTP inh; in the data active = IC50 below about 20 µM
# MPTP counter DR: counter-screen for mitochondrial permeability transition pore inhibitors, dose response. shares compounds with MPTP inh. isolated mitochondria counterscreen, fluorescence read-out. IC50, µM. 780 tested, 49% active. AID 651564; in the data active = IC50 below about 80 µM
# Numbers without * were called inactive; i = inactive; x = not tested or not shown.
SMILES,NR2E3 ag-1,697 NFkB inh,aDG glyco act,Jurkat NFkB inh,NR2E3 ag-2,MPTP inh,MPTP counter,others
O=[N+]([O-])c1ccc(NC(=S)NCc2ccncc2)cc1,-16,8,0,7,0,28,x,
CN1C(C(=O)Nc2ccc(OC(F)(F)F)cc2)=CC(c2cccs2)=NS1(=O)=O,8,-6,0,12,0,74*,84*,
COc1ccc(C)c2sc(N(CCN(C)C)C(=O)c3cccc(N4C(=O)CCC4=O)c3)nc12,-14,16,0,0,-1,-2,x,
O=c1c(Cc2c(F)cccc2Cl)c(O)ccn1CCCn1ccnc1,11,17,1,-10,2,-2,x,
O=C1NC2CCCCC2C(=O)N1OS(=O)(=O)c1ccccc1 (stereo unspecified),4,x,0,x,x,0,x,
CCOC(=O)c1cc(NC(=O)Nc2ccccc2Cl)c(C)nc1C,40,16,0,3,2,-1,x,
CC(C)N=c1scc(-c2ccco2)n1/N=C/c1ccc(O)c(O)c1,-74,-62,0,4,2,63*,42*,
CCOC(=O)c1sc(NC(=O)Nc2ccc(F)cc2)nc1C,-121,-137,0,-141,-3,73*,84*,
CC1CCCC(C)N1C(=O)CN1c2cccc3cccc(c23)S1(=O)=O (stereo unspecified),20,3,0,-7,x,-1,x,
CC(O)(c1cccc(F)c1)c1nc(-c2ccc3ccccc3c2)cs1 (stereo unspecified),-48,x,0,x,x,2,x,
COc1ccc(NS(=O)(=O)c2ccc(-c3coc(C)n3)cc2)cc1,43,-16,0,-10,0,1,x,
C/C(=N\NC(=O)c1cc(Cl)ccc1O)c1ccc(Br)s1,-128,-138,0,-62,-2,94*,20,MPTP abs DR=4.7*;MPTP counter DR=<2.5*
CN(c1cccc(Cl)c1)S(=O)(=O)c1cccc(C(=O)Nc2ccc3c(c2)CCC3)c1,-38,-4,2,6,2,49,x,
O=C(/C=C/c1cccs1)c1ccc(NC(=O)c2cccc(Br)c2)cc1,-54,-50,0,-29,-16,54*,62*,
CCCCN1C(=O)C(CC(=O)NCc2cccc3ccccc23)CC(C(=O)N2CCCCCC2)=C1C (stereo unspecified),7,x,0,x,x,0,x,
Cc1ccc(NC(=O)CC(O)(C(F)(F)F)C(F)(F)F)cc1,1,1,0,-13,-2,64*,82*,
OC(COc1ccc2cc(Br)ccc2c1)CN1CCCC1 (stereo unspecified),13,-18,4.7*,-68,-2,88*,-6,MPTP abs DR=9.4*;MPTP counter DR=>80
CCCCNc1nc(NCc2ccccc2)nc2ccccc12,20,x,1,x,x,78*,118*,
COc1ccc(Cc2nc3ccc(C(=O)NCCc4ccccn4)cc3o2)cc1OC,-15,-15,0,-6,3,0,x,
Cn1c(=O)n(C)c2cc([N+](=O)[O-])c(N3CCN(S(=O)(=O)c4ccc(C(C)(C)C)cc4)CC3)cc21,-17,-28,3,31,1,54*,71*,
Cc1cccc2sc(NC(=O)CSc3nc4ccccc4o3)nc12,-11,5,0,6,2,70*,15,MPTP abs DR=>100;MPTP counter DR=6.1*
C[C@H](N)c1nnc(SCC(=O)c2ccc(Cl)cc2)o1,2,9,0,-4,1,-2,x,
Cc1cccn2cc(-c3ccccc3)nc12,-139,-118,0,-92,1,-2,x,
Cc1nc2cc(NC(=O)Nc3ccc(Br)cc3)ccc2o1,-116,-119,0,-90,2,82*,83*,
O=C(Nc1ccc2[nH]c(=S)sc2c1)c1ccccc1,-87,-49,0,-59,-2,-3,x,
SMILES,NR2E3 ag-1,697 NFkB inh,aDG glyco act,Jurkat NFkB inh,NR2E3 ag-2,MPTP inh,MPTP counter,others
COc1cc(C2CC(=O)Nc3n[nH]c(-c4ccccc4)c32)cc(OC)c1OC (stereo unspecified),x,0,x,46,0,x,x,
CNCCCOc1ccc(Cl)cc1C(C)(C)C,-19,-20,7,-14,-1,91*,-12,MPTP abs DR=5.1*;MPTP counter DR=>80
Cc1nc2ccccc2n1CC(=O)NCc1ccccc1,27,-6,3,32,-1,70*,20,MPTP abs DR=i;MPTP counter DR=31*
CCOC(=O)c1c(NC(=O)Cc2ccccc2)sc2c1CC(C)(C)NC2(C)C,-4,-6,0,7,3,71*,-4,MPTP abs DR=i;MPTP counter DR=>80
Cc1ccc(Cl)cc1NS(=O)(=O)c1ccc(-n2cccn2)cc1,46,3,0,-6,-4,2,x,
Fc1c(F)c(F)c(CSc2nc3ccccc3[nH]2)c(F)c1F,-53,-9,0,-23,-2,32,x,
O=C(N/N=C/c1c(O)ccc2ccccc12)Nc1ccccc1,x,-32,x,1,-2,x,x,
CCN(CC)CCSC(=O)C(c1ccccc1)c1ccccc1,7,x,0,x,x,65*,-2,MPTP abs DR=i;MPTP counter DR=>80
O=C(Nn1c(C2CCCCC2)nc2ccccc2c1=O)c1ccc(Cl)c([N+](=O)[O-])c1,-4,-2,0,0,5,72*,83*,
O=C(NCC1CCCO1)Nc1cc(Cl)cc(Cl)c1 (stereo unspecified),-9,-19,1,-8,2,82*,88*,
Cc1ccc(S(=O)(=O)N(CC(=O)N2CCC(C)CC2)c2cccc(C)c2)cc1,-2,18,0,-3,2,4,x,
CC(C)CNC(=O)c1ccc(Cl)c(N)c1,x,22,x,3,-1,x,x,
CN(C)CCCN(C(=O)c1ccc(S(=O)(=O)N2CCc3ccccc3C2)cc1)c1nc2c(F)cc(F)cc2s1,2,1,0,-3,-2,91*,-9,
Cc1ccc2c(c1)nnn2C1CCN(S(=O)(=O)c2ccc(C(=O)N(C)C)cc2)CC1,-26,6,0,-1,-1,2,x,
COC1CCC2(C)C(=CCC3C4CC(O)CC4(C)CCC32)C1 (stereo unspecified),40,x,2,x,x,81*,73*,

# Source: PubChem (several laboratories)
